Laboratory results published in PMC7056512 (Cancer research, 2020).
Where two headings read alike, the source gives them in different places.

How the values were obtained:
[1] = test system: HNSCC cells and patient-matched CAFs; assay: protein synthesis, methionine analog incorporation; format: cell-based, human; details: for suppression of translation: 100nM, all cells; for inhibition of protein synthesis: at concentrations between 10 and 100nM, 1.5h treatment
[2] = test system: HNSCC cell lines (013C, 036C, 049C, 067C); assay: nonadherent sphere formation; format: cell-based, human; details: 1,000nM
Summary of the method: (§1)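 3x10^3 cells/well in ultra-low-attachment wells with serum-free DMEM/F12 plus 10ng/ml EGF and 10ng/ml bFGF; medium supplemented on days 4, 7 and 10. Spheres (>50µm) imaged, counted and sized (diameter) at day 10. Replicates: 013C n=4 (16 wells); 036C, 049C and 067C n=3 (12 wells).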

Myc in 013C cells = assay: Western blot densitometry of Myc; format: cell-based, human; details: 24h
049C cells [3] = assay: nonadherent sphere formation; format: cell-based, human; details: 1,000nM, 10 days
Summary of the method: as §1

CUHN036 CSCs = assay: sphere formation by CSCs sorted from PDX tumors; format: cell-based, human; details: 1,000nM
Summary of the method: (§2)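 CSCs sorted from PDX tumours plated at 1x10^4 per well in ultra-low-attachment wells. Medium was serum-free DMEM/F12 with 10ng/ml EGF and 10ng/ml bFGF, supplemented on days 4, 7 and 10. After 14 days, all spheres >50µm imaged, counted and diameter measured.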

[4] = test system: four non-transformed normal lines; assay: clonogenic radio-modulation; format: cell-based
036C cells [5] = assay: SRB antiproliferative assay; format: cell-based, human; details: read-out: IC50, antiproliferative
CUHN013 PDX = assay: PDX efficacy study; format: in vivo, Athymic Nude-Foxn1^nu mice
Summary of the method: (§3)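 Tumor pieces from 4th-8th-generation PDX implanted on both flanks of 6-10-week-old female mice. Anesthetized mice shielded except flank tumors and irradiated at 3 Gy (115 cGy/min) twice weekly for four weeks. Test compound given IP at 60mg/kg right after irradiation and 6h later. Tumors measured twice weekly. ALDH+CD44high CSC fraction measured by flow cytometry on day 28, then related to tumor treatment/control ratio by linear regression.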

049C cells [6] = assay: SRB antiproliferative assay; format: cell-based, human; details: read-out: IC50, antiproliferative
067C cells [7] = assay: nonadherent sphere formation; format: cell-based, human; details: 1,000nM, 10 days
Summary of the method: as §1

Myc in 067C cells = assay: Western blot densitometry of Myc; format: cell-based, human; details: 24h
CUHN036 PDX = assay: PDX efficacy study; format: in vivo, Athymic Nude-Foxn1^nu mice; details: for T/C (treatment vs control): twice weekly, day 28
Summary of the method: as §3

013C, 049C, 067C cells = assay: ribosome profiling; format: cell-based, human; details: 1,000nM, 6h
Summary of the method: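 Cells grown 48h in 10cm dishes to ~75% confluence, then treated 6h with DMSO or test compound at 1,000nM. Libraries built with the TruSeq Ribo Profile mammalian protocol. Total mRNA fragments and ribosome-protected fragments sequenced on Illumina HiSeq. RPF counts normalised to RNA-seq, with a >2-fold enrichment cutoff.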

19 HNSCC cell lines = assay: cell growth, CellTiter-Glo, 5 days; format: cell-based, human; details: read-out: average IC50, growth, average of 19 HNSCC lines
CUHN004 CSCs = assay: sphere formation by CSCs sorted from PDX tumors; format: cell-based, human; details: 1,000nM
Summary of the method: as §2

013C cells [8] = assay: SRB antiproliferative assay; format: cell-based, human; details: read-out: IC50, antiproliferative
Myc in 049C cells = assay: Western blot densitometry of Myc; format: cell-based, human; details: 24h
[9] = biological target: cap-independent translation of capless luciferase mRNA; assay: in vitro translation of uncapped poly; format: biochemical, rabbit; details: read-out: IC50, in vitro cap-independent translation; 30 min at 30°C
013C cells [10] = assay: protein synthesis, methionine analog incorporation; format: cell-based, human; details: 10nM
036C cells [11] = assay: nonadherent sphere formation; format: cell-based, human; details: 1,000nM, 10 days
Summary of the method: as §1

[12] = biological target: eEF2 release from the ribosome (Homo sapiens, UniProt P13639); assay: co-immunoprecipitation of eEF2 with ribosomal protein RPL13a; format: cell-based; details: 100nM; 013C and 036C cells
Det562 HNSCC cells [13] = details: read-out: IC50, proliferation
013C cells [14] = assay: nonadherent sphere formation; format: cell-based, human; details: 1,000nM, 10 days
Summary of the method: as §1

CUHN047 PDX = assay: PDX efficacy study; format: in vivo, Athymic Nude-Foxn1^nu mice; details: for T/C (treatment vs control): twice weekly, day 28
Summary of the method: as §3

036C cells [15] = assay: protein synthesis, methionine analog incorporation; format: cell-based, human; details: 1nM
Det562 HNSCC cells [16] = assay: clonogenic survival assay; format: cell-based, human; details: read-out: IC50, clonogenicity, drug 24h, then 9 days growth
067C cells [17] = assay: SRB antiproliferative assay; format: cell-based, human; details: read-out: IC50, antiproliferative
067C cells [18] = assay: protein synthesis, methionine analog incorporation; format: cell-based, human; details: 1nM
CUHN004 PDX = assay: PDX efficacy study; format: in vivo, Athymic Nude-Foxn1^nu mice
[19] = test system: HNSCC cancer cells (Detroit562, FaDu); assay: clonogenic radio-modulation; format: cell-based, human; details: multiple SVC112 doses
Myc in 036C cells = assay: Western blot densitometry of Myc; format: cell-based, human; details: 24h
CUHN013 CSCs = assay: sphere formation by CSCs sorted from PDX tumors; format: cell-based, human; details: 1,000nM
[20] = SVC112 alone, 60mg/kg IP at 0h and 6h
[21] = radiation (3Gy) plus SVC112 60mg/kg
[22] = radiation plus SVC112, by day 28

COC(=O)C[C@](O)(CCCC(C)(C)O)C(=O)O[C@@H]1C(OC)=C[C@]23CCCN2CCc2cc4c(cc2[C@H]13)OCO4 [HHT, Homoharringtonine, reference compound]
suppression of translation [1]: > 85%
inhibition of protein synthesis [1]: Greater than 75%
sphere formation [2]: blocked nearly all sphere formation

Meta Br-N-29-H derivative of RA-VII [SVC112]
Myc level, % of baseline (Myc in 013C cells): > 60%
sphere formation blocked (049C cells [3]): 48%
suppression of translation [1]: > 85%
inhibition of protein synthesis [1]: Greater than 75%
sphere formation by CSCs (CUHN036 CSCs): blocked sphere formation
dose-modifying factor (DMF) of radiation [4]: near or below 1
IC50 (036C cells [5]): 0.0038 µM
tumor response (CUHN013 PDX; SVC112 alone or with radiation, twice weekly): did not respond to any treatment
decrease of CSC fraction (ALDH+CD44hi) in tumors (CUHN013 PDX; radiation plus SVC112, day 28): 2.4 fold
IC50 (049C cells [6]): 0.0241 µM
sphere formation blocked (067C cells [7]): 79%
Myc reduction (Myc in 067C cells): > 80%
T/C (treatment vs control) (CUHN036 PDX; [20]): 0.45±0.12
T/C (treatment vs control) (CUHN036 PDX; [21]): 0.08±0.08
tumors that continued to regress and did not regrow after ending treatment (CUHN036 PDX; radiation plus SVC112, after end of treatment): six of eight
tumors with complete regression (CUHN036 PDX; [22]): four of twelve
decrease of CSC fraction (ALDH+CD44hi) in tumors (CUHN036 PDX; radiation plus SVC112, day 28): 10.4 fold
increase in captured ribosome protected fragments of DUSP1 (013C, 049C, 067C cells): 238 fold
increase in captured ribosome protected fragments of MAFF (013C, 049C, 067C cells): 346 fold
increase in captured ribosome protected fragments of NUAK2 (013C, 049C, 067C cells): 666 fold
increase in captured ribosome protected fragments of SERTAD1 (013C, 049C, 067C cells): 1699 fold
IC50 (19 HNSCC cell lines): 0.155 µM
sphere formation by CSCs (CUHN004 CSCs): blocked sphere formation
IC50 (013C cells [8]): 0.0505 µM
Myc reduction (Myc in 049C cells): > 80%
IC50 [9]: 0.081 ± 0.016 µM
inhibition of protein synthesis (013C cells [10]): ~ 50%
sphere formation blocked (036C cells [11]): 100%
release of eEF2 from the ribosome (immunoprecipitation of eEF2 with Rpl13a) [12]: blocked the release of eEF2 from the ribosome
IC50 (Det562 HNSCC cells [13]): ~0.28 µM
sphere formation blocked (013C cells [14]): 74%
T/C (treatment vs control) (CUHN047 PDX; [20]): 0.37±0.07
T/C (treatment vs control) (CUHN047 PDX; [21]): −0.02±0.03
tumors with complete regression (CUHN047 PDX; [22]): six out of ten
decrease of CSC fraction (ALDH+CD44hi) in tumors (CUHN047 PDX; radiation plus SVC112, day 28): 7.6 fold
decrease of protein synthesis (036C cells [15]): > 50%
IC50 (Det562 HNSCC cells [16]): ~0.015 µM
IC50 (067C cells [17]): 0.0093 µM
decrease of protein synthesis (067C cells [18]): > 50%
T/C (treatment vs control) (CUHN004 PDX; radiation (3Gy) plus SVC112 60mg/kg, twice weekly, day 28): 0.19±0.05
decrease of CSC fraction (ALDH+CD44hi) in tumors (CUHN004 PDX; radiation plus SVC112, day 28): 7.9 fold
dose-modifying factor (DMF) of radiation [19]: > 1
Myc reduction (Myc in 036C cells): > 80%
sphere formation by CSCs (CUHN013 CSCs): formed fewer, albeit normal-sized spheres
